Data taken from ChEMBL document CHEMBL1944627, “[¹⁸F]GE-180: a novel fluorine-18 labelled PET tracer for imaging Translocator protein 18 kDa (TSPO)” (Bioorg Med Chem Lett, 2012).

Legend:
[1] = Metabolic stability in Sprague-Dawley rat brain assessed as compound remaining at 1 to 3 MBq, iv after 60 mins by HPLC analysis; assay type: ADME, organism-based; details: read-out: Stability
Method in brief: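 Radiotracer was injected iv into rats. Brain and plasma were sampled at 10, 30 and 60 min post injection to follow metabolic fate. Brain radioactivity at 60 min is expressed as % parent tracer remaining.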

[2] = biological target: Translocator protein (Rattus norvegicus, UniProt P16257); experiment: Displacement of [3H]PK11195 from TSPO receptor in Wistar rat heart homogenate after 15 mins; assay type: tissue-based
[3] = Lipophilicity, log D of the compound at pH 7.4; assay type: physicochemical; details: buffer
[4] = tested on: Brain; experiment: Biodistribution in Sprague-Dawley rat whole brain at 1 to 3 MBq, iv after 2 mins by gamma counting; assay type: ADME, organism-based; details: in vivo
Method in brief: (§1)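 Tracer formulated in Dulbecco's PBS and given iv, about 1–3 MBq at 10 MBq/mL, under 4% isoflurane, to naive rats (n = 3). Animals were killed at set times after injection. Brain was dissected into regions including striatum and olfactory bulbs, and activity was counted by gamma counter. Values are % id/g, and regional ratios were taken between times or regions.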

[5] = tested on: Rattus norvegicus; experiment: Biodistribution in Sprague-Dawley rat olfactory bulbs at 1 to 3 MBq, iv after 30 mins by gamma counting; assay type: ADME, organism-based, Olfactory bulb; details: in vivo, 0.5 h; method in brief: as §1
[6] = Ratio of drug uptake in olfactory bulb to striatum in Sprague-Dawley rat at 1 to 3 MBq, iv after 30 mins by gamma counting; details: in vivo, 0.5 h
[7] = Ratio of drug uptake in striatum in Sprague-Dawley rat at 1 to 3 MBq, iv after 2 mins to drug uptake in striatum in Sprague-Dawley rat at 1 to 3 MBq, iv after 30 mins; details: in vivo
[8] = Metabolic stability in Sprague-Dawley rat brain assessed as compound remaining at 1 to 3 MBq, iv after 30 mins by HPLC analysis; assay type: ADME, organism-based; details: read-out: Stability

Sequence of Translocator protein (P16257 whole entry, looked up): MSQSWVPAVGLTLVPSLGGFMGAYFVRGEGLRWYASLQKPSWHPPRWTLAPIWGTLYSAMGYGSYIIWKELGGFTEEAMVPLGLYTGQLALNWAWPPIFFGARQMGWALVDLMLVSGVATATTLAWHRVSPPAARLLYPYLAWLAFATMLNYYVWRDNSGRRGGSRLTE

Compound | remaining at 1 h [1] [%] | Ki [2] [nM] | logD [3] | Drug uptake [4] [% ID/g] | Drug uptake [5] [% ID/g] | Ratio [6] | Ratio [7] | remaining at 0.5 h [8] [%]
COc1ccc(OC)c(CN(C(=O)CF)c2ccccc2Oc2ccccc2)c1 | 91 |  |  |  |  |  |  | 
O=C(C1CCCc2c1c1ccccc1n2CCF)N1CCCC1 (racemic) |  | 503 | 2.18 |  |  |  |  | 
COc1ccc(OC)c(CN(C(=O)C[18F])c2ccccc2Oc2ccccc2)c1 |  |  |  | 0.74 | 0.49 |  |  | 
CC(C)N(C)C(=O)C1CCCc2c1c1ccccc1n2CC[18F] (stereo not drawn) | 74 |  |  | 0.53 | 0.35 | 3.18 | 4.54 | 
O=C(C1CCCc2c1c1ccccc1n2CCF)N1CCOCC1 (racemic) |  | 607 | 1.53 |  |  |  |  | 
CCN(CC)C(=O)C1CCCc2c1c1ccccc1n2CCF (racemic) |  | 5.4 | 2.78 |  |  |  |  | 
CCN(CC)C(=O)[C@H]1CCCc2c1c1c(OC)cccc1n2CC[18F] | 94 |  |  | 0.53 | 0.45 |  |  | 
CCCCCCN(CCCCCC)C(=O)C1CCCc2c1c1ccccc1n2CC[18F] (stereo not drawn) |  |  |  | 0.06 | 0.1 | 1.11 | 0.44 | 
CCN(CC)C(=O)C1CCCc2c1c1cc(OC)c(F)cc1n2CC[18F] (stereo not drawn) |  |  |  | 0.29 | 0.21 | 3.5 | 4.17 | 
CCN(CC)C(=O)C1CCCc2c1c1cc(OC)c(F)cc1n2CCF (racemic) |  | 1.5 | 2.38 |  |  |  |  | 
CCN(CC)C(=O)C1CCCc2c1c1cc(F)c(OC)cc1n2CC[18F] (stereo not drawn) |  |  |  | 0.33 | 0.25 | 2.78 | 3 | 
CCCN(CCC)C(=O)C1CCCc2c1c1ccccc1n2CC[18F] (stereo not drawn) |  |  |  | 0.49 | 0.4 | 2.2 | 2.39 | 
O=C(C1CCCc2c1c1ccccc1n2CCF)N1CCCCCC1 (racemic) |  | 4.4 | 2.35 |  |  |  |  | 
CC(C)N(C(=O)C1CCCc2c1c1ccccc1n2CCF)C(C)C (racemic) |  | 1.7 | 2.28 |  |  |  |  | 
CC(C)N(C(=O)C1CCCc2c1c1ccccc1n2CC[18F])C(C)C (stereo not drawn) | 43 |  |  | 0.48 | 0.25 | 2.78 | 5.11 | 
CCN(Cc1ccccc1)C(=O)C1CCCc2c1c1ccccc1n2CC[18F] (stereo not drawn) | 76 |  |  | 0.48 | 0.34 | 3.4 | 4.3 | 
CC(C)N(C)C(=O)C1CCCc2c1c1cc(F)ccc1n2CCF (racemic) |  | 8.23 | 2.72 |  |  |  |  | 
O=C(NCc1ccccc1)C1CCCc2c1c1ccccc1n2CCF (racemic) |  | 28.6 | 2.47 |  |  |  |  | 
CCN(CC)C(=O)C1CCCc2c1c1ccc(F)cc1n2CCF (racemic) |  | 1.05 |  |  |  |  |  | 
CCN(CC)C(=O)C1CCCc2c1c1ccc(F)cc1n2CC[18F] (stereo not drawn) |  |  |  | 0.52 | 0.48 | 1.92 | 1.8 | 
CCN(CC)C(=O)C1CCCc2c1c1c(OC)cccc1n2CCF (racemic) |  | 2.4 | 2.95 |  |  |  |  | 
O=C(C1CCCc2c1c1ccccc1n2CC[18F])N1CCCCCC1 (stereo not drawn) | 79 |  |  | 0.45 | 0.33 | 4.13 | 5.38 | 
CCN(CC)C(=O)C1CCCc2c1c1ccc(OC)cc1n2CCF (racemic) |  | 5.5 | 2.41 |  |  |  |  | 
CCN(CC)C(=O)C1CCCc2c1c1cc(O)ccc1n2CCF (racemic) |  | 135 | 1.7 |  |  |  |  | 
CCCN(C)C(=O)C1CCCc2c1c1ccccc1n2CCF (racemic) |  | 2.2 | 1.99 |  |  |  |  | 
CCN(Cc1ccccc1)C(=O)C1CCCc2c1c1ccccc1n2CCF (racemic) |  | 0.73 | 2.84 |  |  |  |  | 
O=C(C1CCCc2c1c1ccccc1n2CCF)N1CCCCC1 (racemic) |  | 18.3 | 2.53 |  |  |  |  | 

Compound | remaining at 1 h [1] [%] | Ki [2] [nM] | logD [3] | Drug uptake [4] [% ID/g] | Drug uptake [5] [% ID/g] | Ratio [6] | Ratio [7] | remaining at 0.5 h [8] [%]
CCCN(CC)C(=O)C1CCCc2c1c1ccccc1n2CCF (racemic) |  | 0.38 |  |  |  |  |  | 
CN(Cc1ccccc1)C(=O)C1CCCc2c1c1cc(F)ccc1n2CCF (racemic) |  | 1.45 | 3.1 |  |  |  |  | 
CC(C)N(C)C(=O)C1CCCc2c1c1ccccc1n2CCF (racemic) |  | 4 | 2.2 |  |  |  |  | 
CCN(CC)C(=O)C1Sc2ccccc2-c2c1c1ccccc1n2CCF (stereo not drawn) |  | 0.67 |  |  | 0.17 | 1.42 | 2.16 | 95
CCN(CC)C(=O)C1CCCc2c1c1cc(OC)ccc1n2CCF (racemic) |  | 1.9 | 2.71 |  |  |  |  | 
CCN(CC)C(=O)[C@@H]1CCCc2c1c1c(OC)cccc1n2CC[18F] |  |  |  | 0.53 | 0.23 |  |  | 
CCCCCCN(CCCCCC)C(=O)C1CCCc2c1c1ccccc1n2CCF (racemic) |  | 0.7 | 2.13 |  |  |  |  | 
CCC(C)N([11CH3])C(=O)c1cc2ccccc2c(-c2ccccc2Cl)n1 (stereo not drawn) | 100 |  |  | 0.28 | 0.21 |  |  | 
CN(Cc1ccccc1)C(=O)C1CCCc2c1c1ccccc1n2CCF (racemic) |  | 1.3 | 2.42 |  |  |  |  | 
CCN(CC)C(=O)C1CCCc2c1c1cc(F)ccc1n2CC[18F] (stereo not drawn) | 84 |  |  | 0.56 | 0.41 |  |  | 
CCCN(CC)C(=O)C1CCCc2c1c1ccccc1n2CC[18F] (stereo not drawn) |  |  |  | 0.45 | 0.46 | 2.09 | 1.77 | 
CCN(CC)C(=O)C1CCCc2c1c1c(OC)cccc1n2CC[18F] (racemic) | 90 |  |  | 0.52 | 0.36 |  |  | 
CCN(CC)C(=O)C1CCCc2c1c1ccccc1n2CC[18F] (stereo not drawn) | 62 |  |  | 0.53 | 0.39 | 3.25 | 4.08 | 
CCN(CC)C(=O)C1CCCc2c1c1cc(OC)ccc1n2CC[18F] (stereo not drawn) | 76 |  |  | 0.39 | 0.31 | 3.88 | 4.25 | 
O=C(C1CCCc2c1c1ccccc1n2CC[18F])N1CCCC1 (stereo not drawn) |  |  |  | 0.34 | 0.12 |  |  | 
CCN(CC)C(=O)C1CCCc2c1c1c(OC)cc(OC)cc1n2CCF (racemic) |  | 4.34 | 1.95 |  |  |  |  | 
CCN(CC)C(=O)C1CCCc2c1c1cc(F)c(OC)cc1n2CCF (racemic) |  | 3.1 | 2.08 |  |  |  |  | 
CCCN(CCC)C(=O)C1CCCc2c1c1ccccc1n2CCF (racemic) |  | 0.7 | 2.98 |  |  |  |  | 
CCN(CC)C(=O)C1CCCc2c1c1c(F)cccc1n2CC[18F] (stereo not drawn) | 93 |  |  | 0.5 | 0.51 |  |  | 
CN(C)C(=O)C1CCCc2c1c1ccccc1n2CCF (racemic) |  | 502 | 1.7 |  |  |  |  | 
CCOc1ccc2c(c1)c1c(n2CC[18F])CCCC1C(=O)N(CC)CC (stereo not drawn) |  |  |  | 0.33 | 0.25 | 2.5 | 3 | 
O=C(C1CCCc2c1c1ccccc1n2CC[18F])N1CCCCC1 (stereo not drawn) | 83 |  |  | 0.51 | 0.25 |  |  | 
CCN(CC)C(=O)C1CCCc2c1c1cc(F)ccc1n2CCF (racemic) |  | 3.8 | 2.37 |  |  |  |  | 
CCN(CC)C(=O)C1CCCc2c1c1ccc(OC)cc1n2CC[18F] (stereo not drawn) |  |  |  | 0.36 | 0.39 | 4.33 | 4 | 
CN(Cc1ccccc1)C(=O)C1CCCc2c1c1ccccc1n2CC[18F] (stereo not drawn) | 81 |  |  | 0.55 | 0.34 | 3.4 | 4.7 | 
CCCN(C)C(=O)C1CCCc2c1c1ccccc1n2CC[18F] (stereo not drawn) |  |  |  | 0.39 | 0.25 | 2.5 | 3.5 | 
CCOc1ccc2c(c1)c1c(n2CCF)CCCC1C(=O)N(CC)CC (racemic) |  | 3.1 | 2.56 |  |  |  |  | 
